Laboratory results taken from PubChem BioAssay AID573 (SRMLSC, 2007).
Among all 65,000 compounds or so, about 1,400 (2.2%) were called active.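 How the source made its calls: active means growth inhibition at or above a cutoff equal to the mean over every tested compound plus 3 SD (cut at about 60% in these data); inactive means the rest.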 For the sample, actives were picked, then their nearest neighbours and some compounds at random.

Assay: E. coli ΔtolC antibacterial growth inhibition – strain BW25113 ΔtolC::kan, 384-well, primary screen (AID 573);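 further: growth measured after 20 h incubation at 37 °C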
Settings: E. coli BW25113 tolC mutant growth, OD615; stronger effect = higher value; screened at 10 µM (by protocol)
Method in brief: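 signal = optical density read at 615 nm | test system = E. coli ΔtolC::kan strain BW25113 | timing = 20 h compound exposure of bacteria at 37 °C | buffer or medium = LB medium plus 50 µg/mL kanamycin | compound dosing = 10 µM final, single dose | evaluation = % inhibition of E. coli growth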

Growth inhibition, inactive:
COc1cccc(N(C(=O)c2ccn[nH]2)C2(C(=O)Nc3c(C)cccc3C)CCCCC2)c1 30.5%
Cc1cc(=O)[nH]c(=S)[nH]1 -13.2%
c1nnc2c3c4c(sc3ncn12)CCC4 -4.55%
CC(C)COC(=O)C1C2C=CC3(CN(C(C)c4ccc(Br)cc4)C(=O)C13)O2 (configuration not stated) -3.74%
O=C(Cn1nnc(-c2ccc3c(c2)OCO3)n1)NCc1ccco1 7.12%
COc1ccccc1-c1c(C)nn2c(C)c(C(C)=O)cnc12 15.8%
COc1ccc(-n2c(SCC(=O)OC(C)C)nnc2-c2ccccn2)cc1 4.58%
CCCOC(=O)C1=C(C)NC2=C(C(=O)C(C(=O)OC)C(C)C2)C1c1ccc(N(C)C)cc1 (configuration not stated) 16%
CCCCCCn1c(CN2CCCCC2)nc2c1c(=O)n(C)c(=O)n2C -3.32%
COc1ccc(CCN(C)CCN2C(=O)c3ccccc3C2=O)cc1OC -13.3%
Cc1cnc(NC(=O)CSc2nnc(-c3ccccc3)n2Cc2ccccc2)s1 1%
O=C(O)c1ccc(NS(=O)(=O)c2cccc3nsnc23)cc1 -25%
Nc1nonc1-c1nc2ccccc2n1Cc1ccc(F)cc1 -8.77%
COc1ccc(C2=NOC(C(=O)NCc3ccco3)C2)cc1OC (configuration not stated) -12.4%
CCOc1ccc(S(=O)(=O)n2ccnc2)c2ccccc12 3.73%
CNC(=O)c1c(NC(=O)c2ccc(S(=O)(=O)N3CCOCC3)cc2)sc2c1CCC2 10.9%
COC(=O)COc1ccc(S(=O)(=O)Nc2ccc(NC(C)=O)cc2)cc1 -1.6%
N#Cc1nc(COc2ccc(Cl)cc2)oc1N1CCCC1 7.84%
COC(=O)CSC1=C(C#N)C(c2ccccc2OC)C(C(=O)OC)C(=O)N1 (configuration not stated) -1.55%
CCOC(=O)c1cc(-c2ccc(Cl)s2)nc2c1c(C)nn2C 8.55%
CCOCC(=O)Nc1sc2c(c1C(=O)OCC)CCCC2 42.8%
CCOC(=O)CSc1nnc(-c2cccc(Br)c2)o1 -4.64%
COc1ccc2c3c(c(=O)oc2c1OCC(=O)C(C)(C)C)CCCC3 10.7%
COC(=O)c1cccc(NC(=O)CSc2nc(C)cc(=O)[nH]2)c1 10.2%
Cc1ccc(F)cc1NC(=O)c1cccc(N(C)C)c1 -26.6%
COc1ccccc1N1CCN(C(=O)c2cc3c(-c4ccc(Cl)cc4)nn(C)c3s2)CC1 14.7%
COc1cccc(N(CC(=O)NC2CCCC2)C(=O)Cn2nnc(-c3ccc(C)cc3)n2)c1 -7.48%
Cc1ccc(C)c(S(=O)(=O)N2CC(=O)Nc3ccccc32)c1 17.8%
Cc1cccc(NC(=O)CSC(N)=O)c1C -15.7%
COc1ccccc1N1CCN(C(=O)c2cc(-c3ccc(Cl)c(Cl)c3)on2)CC1 -3.17%
COc1ccc(CCNC(=O)c2ccco2)cc1 -4.03%
COCC(C)n1c(SCc2ccc(C(=O)OC)o2)nc2ccccc2c1=O (configuration not stated) 33.1%
COc1ccc2c(c1)CCc1c(C(=O)Nc3c(C)n(C)n(-c4ccccc4)c3=O)noc1-2 -4.64%
COc1ccccc1NC(=O)c1ccc(C)s1 14.1%
CC(=O)c1sc2nc(SCC(=O)N3CCCCC3)[nH]c(=O)c2c1C 8.81%
O=C1CSC(c2cccc(F)c2)N1c1ccccc1F (configuration not stated) 9.21%
CCOc1ccc(Nc2oc(Cc3ccccc3)nc2C#N)cc1 31.9%
CCOc1ccc(C(C)C)cc1S(=O)(=O)n1nc(C)cc1C 24.3%
Cc1ncc(CC(=O)n2cc(C(=O)c3cc(Cl)ccc3O)cn2)s1 5.26%
CC(C)c1ccc(N2CC(C(=O)Nc3nccs3)CC2=O)cc1 (configuration not stated) 9.63%
C=CCOc1nc2c(c(=O)n(C)c(=O)n2C)n1Cc1ccc(Cl)cc1Cl 12.2%
CCCC(=O)N1c2ccccc2NC2=C(C(=O)CCC2)C1c1ccc(F)cc1 (configuration not stated) 55.5%
CC1CCCN(Cc2nc3c(c(=O)n(C)c(=O)n3C)n2CC(=O)c2ccccc2)C1 (configuration not stated) 13.4%
Cc1oc(-c2ccccc2F)nc1CS(=O)(=O)CC(=O)NCCCN(C)C1CCCCC1 -1.97%
CCCn1c(=O)c2[nH]c(C3CCCC3)nc2n(CCC)c1=O 5.97%
COc1ccc(OC)c(S(=O)(=O)N(C)CC(=O)N2CCN(c3ccccc3)CC2)c1 8.54%
CCc1nnc(NC(=O)C2CCCN2S(=O)(=O)c2ccccc2)s1 (configuration not stated) 3.73%
CCOC(=O)c1nnn(-c2nonc2OC)c1-c1ccccc1 8.09%

Growth inhibition, active:
O=C(COC(=O)c1ccc(Oc2ccccc2)cc1)Nc1nnc(-c2ccccc2)o1 100%
COC(=O)c1cc(C(=O)CSc2nc(C)cc(C)n2)ccc1O 68%
Clc1ccc(Nc2nc(-c3cccs3)cs2)nc1 81.1%
C=C(C)COc1ccc(-c2n[nH]c(C)c2-c2ccccc2OC)c(O)c1 88.4%
CCOC(=O)C1CCN(C(=O)c2oc3ccc(S(=O)(=O)N4CCCCCC4)cc3c2C)CC1 77.3%
COc1ccc2c(c1)OC(O)(C(F)(F)C(F)F)CC2=O (configuration not stated) 100%
O=C1CCCC2=C1C(c1cccs1)n1nc(SCc3ccccc3)nc1N2 (configuration not stated) 87.2%
C=CCn1c(SCC(=O)Nc2nc3ccccc3s2)nnc1-c1ccccc1O 87.9%
Cc1nc2c(-c3ccccc3)c(C)[nH]n2c(=O)c1Cl 98%
CC(C)Cn1c(N)c(C(=O)NCc2cccs2)c2nc3ccccc3nc21 79.5%
CCOc1cc(C)c(Cl)cc1S(=O)(=O)n1nnc2ccccc21 63.4%
Cc1ccc(C2(c3ccc(C)cc3)NC(=O)N(Cc3c(C)noc3C)C2=O)cc1 94.9%
CCOC(=O)c1cc2sccc2n1Cc1ccc(C#N)cc1 62.5%
CC1=CC(C)(C)N(C(=O)CSc2nnc(-c3ccccc3)o2)c2ccc(C)cc21 65.4%
